ChEMBL document CHEMBL1154778, “Synthesis and biological evaluation of C-5 methyl substituted 4-arylthio and 4-aryloxy-3-Iodopyridin-2(1H)-one type anti-HIV agents” (J Med Chem, 2009)

Test system: Human immunodeficiency virus 1
Experiment: Antiviral activity against HIV1 HXB2 harboring Y181C mutant reverse transcriptase infected in human MT4 cells after 5 days by MTT assay
Assay type: functional, organism-based
Settings: Human immunodeficiency virus 1, HXB2, MT4, 120 h
Procedure, shortened: (§1)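 Mutant viruses were made by recombining the mutant PR-RT sequence into a PR-RT-deleted HIV-1 HXB2 proviral clone. MT4 cells were grown in RPMI 1640 with 10% FCS and antibiotics. Virus at 200 CCID50/well and 30000 cells/well were incubated with varied compound concentrations for 5 days at 37 °C, 5% CO2. MTT viability gave IC50, the concentration giving 50% infection versus the drug-free control.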
With Cc1cc(C)cc(Sc2c(CSC(C)C)c(C)[nH]c(=O)c2I)c1 the IC50 was 630 nM.
Cc1cc(C)cc(Oc2c(COCc3ccsc3)c(C)[nH]c(=O)c2I)c1 showed an IC50 of 25.1 nM.
In the case of Cc1cc(C)cc(Oc2c(Cn3cc(Br)cn3)c(C)[nH]c(=O)c2I)c1, the IC50 is reported as 31.6 nM.
Molecule Cc1cc(C)cc(Oc2c(CSCc3nccs3)c(C)[nH]c(=O)c2I)c1 has an IC50 of 39.8 nM.
With Cc1cc(C)cc(Oc2c(Cn3cnc(C)n3)c(C)[nH]c(=O)c2I)c1 the IC50 was 31.6 nM.
Cc1cc(C)cc(Oc2c(CSCc3ccccc3)c(C)[nH]c(=O)c2I)c1 gave an IC50 of 15.8 nM.
COC1CCCN(Cc2c(C)[nH]c(=O)c(I)c2Sc2cc(C)cc(C)c2)C1 (stereo not given) showed an IC50 of 25.1 nM.
In the case of CCOC(=O)CC1CN(Cc2c(C)[nH]c(=O)c(I)c2Oc2cc(C)cc(C)c2)CCO1 (stereo not given), the IC50 is reported as 25.1 nM.
For Cc1cc(C)cc(Oc2c(Cn3cncc3-c3ccccc3)c(C)[nH]c(=O)c2I)c1, the IC50 was 31.6 nM.
With Cc1cc(C)cc(Oc2c(Cn3cnc(C#N)c3C#N)c(C)[nH]c(=O)c2I)c1 the IC50 was 199 nM.
Work on Cc1cc(C)cc(Oc2c(CN(C)Cc3ccco3)c(C)[nH]c(=O)c2I)c1 yielded an IC50 of 39.8 nM.
Cc1cc(C)cc(Oc2c(CN3CCC(OC(N)=O)CC3)c(C)[nH]c(=O)c2I)c1 gave an IC50 of 25.1 nM.

Test system: Human immunodeficiency virus 1
Experiment: Antiviral activity against HIV1 HXB2 harboring K103N mutant reverse transcriptase infected in human MT4 cells after 5 days by MTT assay
Assay type: functional, organism-based
Settings: Human immunodeficiency virus 1, HXB2, MT4, 120 h
Procedure, shortened: as §1
With Cc1cc(C)cc(Sc2c(CSC(C)C)c(C)[nH]c(=O)c2I)c1 the IC50 was 31.6 nM.
Cc1cc(C)cc(Oc2c(COCc3ccsc3)c(C)[nH]c(=O)c2I)c1 gave an IC50 of 25.1 nM.
Molecule Cc1cc(C)cc(Oc2c(Cn3cc(Br)cn3)c(C)[nH]c(=O)c2I)c1 has an IC50 of 7.94 nM.
With Cc1cc(C)cc(Oc2c(CSCc3nccs3)c(C)[nH]c(=O)c2I)c1 the IC50 was 25.1 nM.
Molecule Cc1cc(C)cc(Oc2c(Cn3cnc(C)n3)c(C)[nH]c(=O)c2I)c1 has an IC50 of 15.8 nM.
With Cc1cc(C)cc(Oc2c(CSCc3ccccc3)c(C)[nH]c(=O)c2I)c1 the IC50 was 7.94 nM.
COC1CCCN(Cc2c(C)[nH]c(=O)c(I)c2Sc2cc(C)cc(C)c2)C1 (stereo not given) gave an IC50 of 3.16 nM.
CCOC(=O)CC1CN(Cc2c(C)[nH]c(=O)c(I)c2Oc2cc(C)cc(C)c2)CCO1 (stereo not given) showed an IC50 of 1.99 nM.
Work on Cc1cc(C)cc(Oc2c(Cn3cncc3-c3ccccc3)c(C)[nH]c(=O)c2I)c1 yielded an IC50 of 7.94 nM.
For Cc1cc(C)cc(Oc2c(Cn3cnc(C#N)c3C#N)c(C)[nH]c(=O)c2I)c1, the IC50 was 31.6 nM.
For Cc1cc(C)cc(Oc2c(CN(C)Cc3ccco3)c(C)[nH]c(=O)c2I)c1, the IC50 was 31.6 nM.
Cc1cc(C)cc(Oc2c(CN3CCC(OC(N)=O)CC3)c(C)[nH]c(=O)c2I)c1 showed an IC50 of 1.99 nM.

Test system: Human immunodeficiency virus 1
Experiment: Antiviral activity against HIV-1 LAI harboring wild type reverse transcriptase infected in human MT4 cells after 5 days by MTT assay
Assay type: functional, organism-based
Settings: Human immunodeficiency virus 1, LAI, MT4, 120 h
Procedure, shortened: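 MT4 cells were kept in RPMI 1640 with 10% fetal calf serum and antibiotics at 37 °C, 5% CO2. A range of compound concentrations was incubated with HIV-1 LAI at 200 CCID50/well and 30000 MT4 cells/well for 5 days at 37 °C. Cell viability was read by MTT, and IC50 was the concentration giving 50% infection versus the drug-free control.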
Cc1cc(C)cc(Sc2c(CSC(C)C)c(C)[nH]c(=O)c2I)c1 gave an IC50 of 7.94 nM.
Work on Cc1cc(C)cc(Oc2c(COCc3ccsc3)c(C)[nH]c(=O)c2I)c1 yielded an IC50 of 5 nM.
In the case of Cc1cc(C)cc(Oc2c(Cn3cc(Br)cn3)c(C)[nH]c(=O)c2I)c1, the IC50 is reported as 7.94 nM.
Molecule Cc1cc(C)cc(Oc2c(CSCc3nccs3)c(C)[nH]c(=O)c2I)c1 has an IC50 of 7.94 nM.
Cc1cc(C)cc(Oc2c(Cn3cnc(C)n3)c(C)[nH]c(=O)c2I)c1 gave an IC50 of 3.98 nM.
With Cc1cc(C)cc(Oc2c(CSCc3ccccc3)c(C)[nH]c(=O)c2I)c1 the IC50 was 6.3 nM.
COC1CCCN(Cc2c(C)[nH]c(=O)c(I)c2Sc2cc(C)cc(C)c2)C1 (stereo not given) showed an IC50 of 5.01 nM.
For CCOC(=O)CC1CN(Cc2c(C)[nH]c(=O)c(I)c2Oc2cc(C)cc(C)c2)CCO1 (stereo not given), the IC50 was 6.3 nM.
Work on Cc1cc(C)cc(Oc2c(Cn3cncc3-c3ccccc3)c(C)[nH]c(=O)c2I)c1 yielded an IC50 of 6.3 nM.
Work on Cc1cc(C)cc(Oc2c(Cn3cnc(C#N)c3C#N)c(C)[nH]c(=O)c2I)c1 yielded an IC50 of 10 nM.
Cc1cc(C)cc(Oc2c(CN(C)Cc3ccco3)c(C)[nH]c(=O)c2I)c1 gave an IC50 of 5.01 nM.
For Cc1cc(C)cc(Oc2c(CN3CCC(OC(N)=O)CC3)c(C)[nH]c(=O)c2I)c1, the IC50 was 6.3 nM.

Test system: Human immunodeficiency virus 1
Experiment: Antiviral activity against HIV1 HXB2 harboring Y188L mutant reverse transcriptase infected in human MT4 cells after 5 days by MTT assay
Assay type: functional, organism-based
Settings: Human immunodeficiency virus 1, HXB2, MT4, 120 h
Procedure, shortened: as §1
Cc1cc(C)cc(Sc2c(CSC(C)C)c(C)[nH]c(=O)c2I)c1 gave an IC50 of 3160 nM.
For Cc1cc(C)cc(Oc2c(COCc3ccsc3)c(C)[nH]c(=O)c2I)c1, the IC50 was 100 nM.
For Cc1cc(C)cc(Oc2c(Cn3cc(Br)cn3)c(C)[nH]c(=O)c2I)c1, the IC50 was 100 nM.
Cc1cc(C)cc(Oc2c(CSCc3nccs3)c(C)[nH]c(=O)c2I)c1 showed an IC50 of 2000 nM.
Cc1cc(C)cc(Oc2c(Cn3cnc(C)n3)c(C)[nH]c(=O)c2I)c1 showed an IC50 of 125 nM.
For Cc1cc(C)cc(Oc2c(CSCc3ccccc3)c(C)[nH]c(=O)c2I)c1, the IC50 was 31.6 nM.
COC1CCCN(Cc2c(C)[nH]c(=O)c(I)c2Sc2cc(C)cc(C)c2)C1 (stereo not given) gave an IC50 of 125 nM.
CCOC(=O)CC1CN(Cc2c(C)[nH]c(=O)c(I)c2Oc2cc(C)cc(C)c2)CCO1 (stereo not given) showed an IC50 of 50.1 nM.
Cc1cc(C)cc(Oc2c(Cn3cncc3-c3ccccc3)c(C)[nH]c(=O)c2I)c1 showed an IC50 of 31.6 nM.
Cc1cc(C)cc(Oc2c(Cn3cnc(C#N)c3C#N)c(C)[nH]c(=O)c2I)c1 gave an IC50 of 1000 nM.
Cc1cc(C)cc(Oc2c(CN(C)Cc3ccco3)c(C)[nH]c(=O)c2I)c1 gave an IC50 of 251 nM.
Work on Cc1cc(C)cc(Oc2c(CN3CCC(OC(N)=O)CC3)c(C)[nH]c(=O)c2I)c1 yielded an IC50 of 50.1 nM.

Test system: not listed separately
Experiment: Selectivity index, ratio of CC50 for human MT4 cells to IC50 for HIV-1 LAI harboring wild type reverse transcriptase infected in human MT4 cells
Assay type: functional
Settings: not given
Procedure, shortened: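 Cytotoxicity was measured in mock-infected MT4 cultures (30000 cells/well) given the same compound concentration range, run in parallel with the infected cultures for 5 days at 37 °C, 5% CO2, with MTT viability. CC50 was the concentration reducing viability by 50% versus the drug-free control. SI was CC50 divided by IC50 against HIV-1 LAI.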
For Cc1cc(C)cc(Sc2c(CSC(C)C)c(C)[nH]c(=O)c2I)c1, the “Ratio CC50/IC50” value was greater than 12589.
For Cc1cc(C)cc(Oc2c(COCc3ccsc3)c(C)[nH]c(=O)c2I)c1, the “Ratio CC50/IC50” value was greater than 19953.
For Cc1cc(C)cc(Oc2c(Cn3cc(Br)cn3)c(C)[nH]c(=O)c2I)c1, the “Ratio CC50/IC50” value was greater than 12589.
In the case of Cc1cc(C)cc(Oc2c(CSCc3nccs3)c(C)[nH]c(=O)c2I)c1, the “Ratio CC50/IC50” value is reported as greater than 12589.
In the case of Cc1cc(C)cc(Oc2c(Cn3cnc(C)n3)c(C)[nH]c(=O)c2I)c1, the “Ratio CC50/IC50” value is reported as greater than 25118.
For Cc1cc(C)cc(Oc2c(CSCc3ccccc3)c(C)[nH]c(=O)c2I)c1, the “Ratio CC50/IC50” value was greater than 15849.
For COC1CCCN(Cc2c(C)[nH]c(=O)c(I)c2Sc2cc(C)cc(C)c2)C1 (stereo not given), the “Ratio CC50/IC50” value was greater than 19953.
In the case of CCOC(=O)CC1CN(Cc2c(C)[nH]c(=O)c(I)c2Oc2cc(C)cc(C)c2)CCO1 (stereo not given), the “Ratio CC50/IC50” value is reported as greater than 15849.
For Cc1cc(C)cc(Oc2c(Cn3cncc3-c3ccccc3)c(C)[nH]c(=O)c2I)c1, the “Ratio CC50/IC50” value was greater than 15858.
For Cc1cc(C)cc(Oc2c(Cn3cnc(C#N)c3C#N)c(C)[nH]c(=O)c2I)c1, the “Ratio CC50/IC50” value was greater than 10000.
In the case of Cc1cc(C)cc(Oc2c(CN(C)Cc3ccco3)c(C)[nH]c(=O)c2I)c1, the “Ratio CC50/IC50” value is reported as 12589.
In the case of Cc1cc(C)cc(Oc2c(CN3CCC(OC(N)=O)CC3)c(C)[nH]c(=O)c2I)c1, the “Ratio CC50/IC50” value is reported as 7943.
